Legend:
MDA-MB-231 = test: Cytotoxicity against Non-ERalpha-dependent human MDA-MB-231 cells assessed as reduction in cell viability incubated for 48 hrs by MTT assay; format: functional, cell-based; conditions: MDA-MB-231, 48 h
Outline: (§1)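 Cells grown by standard culture protocols, then exposed for 48 h to serial concentrations (0.1, 1, 10, 100, 1000; unit not given) of each compound. Survival read by absorbance at 570 nm and expressed as % viability = A sample/A control ×100. IC50 fitted from concentration versus % survival; mean ± SEM of three independent values.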

MCF7 [1] = test: Cytotoxicity against ERalpha-dependent human MCF7 cells assessed as reduction in cell viability incubated for 48 hrs by MTT assay; format: functional, cell-based; conditions: MCF7, 48 h; outline: as §1
MCF-10A = test: Cytotoxicity against human MCF-10A cells assessed as reduction in cell viability incubated for 48 hrs by MTT assay; format: cell-based; outline: as §1
[2] = target: Serine/threonine-protein kinase pim-1 (Homo sapiens, UniProt P11309); test: Inhibition of recombinant human GST-tagged PIM1 by ELISA
Outline: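 PIM-1 kinase activity measured with the HTScan Pim-1 kinase assay kit, following the kit instructions. Compounds dissolved in DMSO and tested at four serial concentrations; IC50 derived from these.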

MCF7 [3] = test: Induction of apoptosis in human MCF7 cells assessed as late apoptotic cells at 5.61 uM incubated for 48 hrs by Annexin V-FITC/propidium iodide staining based flow cytometric analysis (reference value: 0.16 %); format: functional
MCF7 [4] = test: Induction of apoptosis in human MCF7 cells assessed as increase in necrotic cells at 5.61 uM incubated for 48 hrs by Annexin V-FITC/propidium iodide staining based flow cytometric analysis relative to control; format: functional
[5] = Downregulation of PIM1 gene expression in human MCF7 cells at 5.61 uM incubated for 48 hrs by RT-PCR analysis relative to control; format: functional
MCF7 [6] = test: Induction of apoptosis in human MCF7 cells assessed as fold increase in caspase-3 gene expression at 5.61 uM incubated for 48 hrs by RT-PCR analysis relative to control; format: functional
[7] = Upregulation of MDM2 gene expression in human MCF7 cells at 5.61 uM incubated for 48 hrs by RT-PCR analysis relative to control; format: functional
MCF7 [8] = test: Induction of apoptosis in human MCF7 cells assessed as increase in total apoptotic cells at 5.61 uM incubated for 48 hrs by Annexin V-FITC/propidium iodide staining based flow cytometric analysis relative to control; format: functional
MCF7 [9] = test: Induction of apoptosis in human MCF7 cells assessed as early apoptotic cells at 5.61 uM incubated for 48 hrs by Annexin V-FITC/propidium iodide staining based flow cytometric analysis (reference value: 0.43 %); format: functional
MCF7 [10] = test: Induction of cell cycle arrest in human MCF7 cells assessed as accumulation of cells at G2/M phase at 5.61 uM incubated for 48 hrs by propidium iodide staining based flow cytometric analysis (reference value: 12.26 %); format: functional
MCF7 [11] = test: Induction of apoptosis in human MCF7 cells assessed as fold increase in caspase-9 gene expression at 5.61 uM incubated for 48 hrs by RT-PCR analysis relative to control; format: functional
MCF7 [12] = test: Induction of cell cycle arrest in human MCF7 cells assessed as accumulation of cells at preG1 phase at 5.61 uM incubated for 48 hrs by propidium iodide staining based flow cytometric analysis (reference value: 1.64 %); format: functional
[13] = Upregulation of P53 gene expression in human MCF7 cells at 5.61 uM incubated for 48 hrs by RT-PCR analysis relative to control; format: functional
MCF7 [14] = test: Induction of apoptosis in human MCF7 cells assessed as necrotic cells at 5.61 uM incubated for 48 hrs by Annexin V-FITC/propidium iodide staining based flow cytometric analysis (reference value: 1.05 %); format: functional
[15] = Upregulation of PUMA gene expression in human MCF7 cells at 5.61 uM incubated for 48 hrs by RT-PCR analysis relative to control; format: functional
MCF7 [16] = test: Induction of cell cycle arrest in human MCF7 cells assessed as accumulation of cells at G0/G1 phase at 5.61 uM incubated for 48 hrs by propidium iodide staining based flow cytometric analysis (reference value: 43.92 %); format: functional
MCF7 [17] = test: Induction of apoptosis in human MCF7 cells assessed as fold decrease in BCL2 gene expression at 5.61 uM incubated for 48 hrs by RT-PCR analysis relative to control; format: functional

Chain of Serine/threonine-protein kinase pim-1 (P11309 whole entry): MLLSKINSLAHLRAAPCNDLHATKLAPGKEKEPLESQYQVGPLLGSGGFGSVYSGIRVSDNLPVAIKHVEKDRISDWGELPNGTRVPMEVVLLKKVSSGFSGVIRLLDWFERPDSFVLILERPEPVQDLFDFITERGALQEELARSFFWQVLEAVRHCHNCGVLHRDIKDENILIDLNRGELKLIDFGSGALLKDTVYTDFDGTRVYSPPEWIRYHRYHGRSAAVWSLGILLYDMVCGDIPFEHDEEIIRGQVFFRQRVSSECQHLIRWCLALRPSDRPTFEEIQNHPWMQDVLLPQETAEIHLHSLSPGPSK

Structure (SMILES)	IC50 (MDA-MB-231) [µM]	IC50 (MCF7 [1]) [µM]	IC50 (MCF-10A) [µM]	IC50 [2] [µM]	further results
N#Cc1c(N)nc2nn3c4ccc5ccccc5c4nnc3c2c1-c1ccc(-c2c(C#N)c(N)nc3nn4c(nnc5ccc6ccccc6c54)c23)cc1	43.7	11.4			
CC(=O)c1nnc2c3c(-c4ccccc4Cl)c(C#N)c(O)nc3nn2c1C	20.8	14.8			
N#Cc1c(N)nc2[nH]nc(N)c2c1-c1ccc(-c2c(C#N)c(N)nc3[nH]nc(N)c23)cc1	35.7	17.9	43.6		
N#Cc1c(-c2ccccc2Cl)c2c(nn3c4ccc(O)cc4nnc23)[nH]c1=O	24.7	10	≥ 50	0.112	
N#Cc1c(N)nc(Sc2ccccc2)c(C#N)c1-c1ccc(-c2c(C#N)c(N)nc(Sc3ccccc3)c2C#N)cc1		16.8	48.7		
N#Cc1nnc2c3c(-c4ccccc4Cl)c(C#N)c(O)nc3nn2c1O	10.6	27.5			
N#Cc1c(N)nc2[nH]nc(N)c2c1-c1ccccc1Cl		36.6	20.6		
N#Cc1c(-c2ccccc2Cl)c2c(N/N=C3\C=CC(=O)c4ccccc43)n[nH]c2[nH]c1=O	≥ 50	8.71	≥ 50	0.095	
N#Cc1c(N)nc2[nH]nc(N)c2c1-c1cccc(Cl)c1		≥ 50			
Cn1nc(N)c2c(-c3ccccc3Cl)c(C#N)c(N)nc21			53.7		
N#Cc1c(-c2ccccc2Cl)c2c(nn3c4ccc5ccccc5c4nnc23)[nH]c1=O	9.76	≥ 50			
N#Cc1nnc2c3c(-c4ccccc4Cl)c(C#N)c(=O)[nH]c3nn2c1N	≥ 50	6.98	≥ 50	0.043	
CCOC(=O)c1nnc2c3c(-c4ccccc4Cl)c(C#N)c(=O)[nH]c3nn2c1O	38.7	5.61	46.8	0.026	Activity (MCF7 [3]): 16.29%; fold change (FC) (MCF7 [4]): 10.5; fold change (FC) [5]: 0.25; fold change (FC) (MCF7 [6]): 7.9; fold change (FC) [7]: 3.9; fold change (FC) (MCF7 [8]): 19.17; Activity (MCF7 [9]): 3.93%; Activity (MCF7 [10]): 34.58%; fold change (FC) (MCF7 [11]): 6.56; Activity (MCF7 [12]): 31.25%; fold change (FC) [13]: 4.2; Activity (MCF7 [14]): 11.03%; fold change (FC) [15]: 6.32; Activity (MCF7 [16]): 35.66%; fold change (FC) (MCF7 [17]): 0.41
Cn1nc(N)c2c(-c3ccc(-c4c(C#N)c(N)nc5c4c(N)nn5C)cc3)c(C#N)c(N)nc21		≥ 50	≥ 50		
N#Cc1c(O)nc2nn3c4cc(O)ccc4nnc3c2c1-c1ccccc1Cl	39.5	9.12	≥ 50	0.087	
O=c1[nH]cc(F)c(=O)[nH]1 [FLUOROURACIL]	15.7	5.8	39.7		

Source: ChEMBL document CHEMBL4699630, “Discovery of novel pyrazolo[3,4-b]pyridine scaffold-based derivatives as potential PIM-1 kinase inhibitors in breast cancer MCF-7 cells” (Bioorg Med Chem, 2020)
